This is a sample that favours compounds with a hit; in the whole collection about 5.4% have one here.
T cruzi repl: T. cruzi replication inhibition | 300,000 compounds, 1.4% hits | T. cruzi beta-gal in NIH3T3, luminescence, 90 h | inhibition, % (concentration not given with the values);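 active = mean inhibition across valid replicates above about 55%, limit read from the data; inconclusive = mean below that limit but half or more replicates reach it; inactive = mean below it, under half of replicates reach it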;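 also: signal also drops with host cell toxicity which is not excluded here; 0% = plate median of DMSO wells and 100% = zero luminescence signal; higher percent means less beta-gal luminescence so fewer parasites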
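assay system = mouse NIH/3T3 fibroblasts infected with β-gal-expressing T. cruzi Tulahuen C4 | input = 5,000 NIH/3T3 host cells per well | buffer or medium = DMEM plus 2% FBS | timing = 3 h host attachment, then at least 90 h co-culture | measured by = GalScreen luminescence, 60 min | evaluation = luminescence reflecting intracellular parasite burden, expressed as percent inhibition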
CSC inhib: blocks cancer stem cells | inhibition, % at 7.5 µM | cancer stem cell-like cells viability, luminescence | 300,000 compounds, 1.1% hits | AID 2717; in the data active = inhibition above about 75%; inconclusive = no clear call, values can overlap the other calls; tested in HMLE shEcad cells
SKKanGAS inh: SKKanGAS growth inhibition. inhibition, % at 7.5 µM. S. pyogenes SKKanGAS, kanamycin growth, BacTiter-Glo, 6 h. 300,000 compounds, 1.3% hits;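 active = mean replicate score, as percent of positive control median, at least 50; inconclusive = mean below 50 but one replicate at or above 50; inactive = mean and every replicate below 50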;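 also: strain carries kanamycin resistance gene driven by streptokinase promoter and grows in 40 µg/ml kanamycin; loss of luminescence reflects streptokinase promoter inhibition or plain growth inhibition; 0% = median of DMSO wells and 100% = positive control at its reference dose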
aSyn UTR inh: MLPCN primary screen, SNCA 5' untranslated region | alpha-synuclein 5'UTR reporter, inhibitor activity | inhibition, % (tested at 7.5 µM) | 300,000 compounds, 0.82% hits; in the data active = inhibition above about 60%; inconclusive = no clear call, values can overlap the other calls;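 also: H4 neuroglioblastoma cells stably carrying SNCA 5'UTR luciferase fusion; 0% = DMSO wells and 100% = positive control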
Mdm2 MdmX PPI: inhibitors of human Mdm2/MdmX interaction; O15151+Q00987; SaOS-2 split-luciferase Mdm2/MdmX complementation, luminescence; inhibition, % at 8 µM; 330,000 compounds, 3% hits; AID 485346;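 active = inhibition of at least 50% at 8 µM in the primary screen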
* hit, by the source's call; u = inconclusive; x = no result shown.

SMILES | T cruzi repl | CSC inhib | SKKanGAS inh | aSyn UTR inh | Mdm2 MdmX PPI
CCC(=O)NC(=S)Nc1ccc(NC(=S)NC(=O)c2ccc(C)cc2)cc1 | -14 | -26 | 27 | -6 | 8
COc1ccc(NC(=O)CN(C)C(=O)c2cc(-c3ccc(Cl)cc3)nc3ccccc23)cc1 | 13 | 36 | 33 | -4 | 30
COc1ccc(O)c(C(=O)CC(=O)c2ccc(F)cc2)c1 | 0 | 19 | 14 | 73* | -8
O=C(c1cc(-c2ccccc2)n[nH]1)N1CCc2c([nH]c3ccccc23)C1c1ccccn1 (centres undefined) | 29 | -3 | 75* | -26 | 48
C#CCN(C(=O)c1ccc(OC2CCN(Cc3ccccn3)CC2)cc1)C1CCCCC1 | 4 | -7 | -4 | 7 | 22
O=C(Cc1ccccc1)NNC(=S)NC(=O)c1cccs1 | 30 | 11 | 79* | 75* | 11
O=C(O)CCc1cc(I)c(Oc2ccc(O)c(I)c2)c(I)c1 | -11 | x | 97* | 8 | x
CCCCCCOc1ccc(OC(=O)c2ccncc2)cc1 | 29 | 95* | 16 | -38 | 22
CCOc1ccccc1NC(=O)Nc1ccc2c(c1)OCO2 | 13 | 8 | 6 | -85 | 13
COc1ccc(-c2csc(NC(=O)CS(=O)(=O)c3ccc(F)cc3)n2)cc1OC | -1 | -4 | 29 | 11 | 6
C[C@@H]1CC[C@]2(C(=O)O)CC[C@]3(C)C(=CCC4[C@]56CC[C@@](O)(OC5)C(C)(C)C6CC[C@]43C)C2[C@H]1C (some centres undefined) | x | 96* | x | x | 29
CC(C)=CCCC(C)CN1CCC(n2nccc2NC(=O)c2ccc3c(c2)OCO3)CC1 (centres undefined) | 57* | 9 | 1 | 7 | 23
O=C(NCCCN1CCOCC1)C(=O)N/N=C/c1c(Cl)cccc1Cl | -14 | 4 | 5 | -6 | 0
COc1cc(CN2CCCC(C(=O)Nc3cccc(-n4cccn4)c3)C2)ccc1F (centres undefined) | 61* | 2 | -6 | 16 | 18
C/C(=N\NC(=O)c1ccc(NS(=O)(=O)c2cccs2)cc1)c1ccncc1 | -5 | -3 | 8 | 2 | 5
CCOC(=O)c1c(C)[nH]c(C)c1S(=O)(=O)N1CCN(c2ccc(F)cc2)CC1 | 6 | 16 | -14 | 5 | 8
O=C(CN1CCN(c2ccc(O)cc2)CC1)Nc1ccc(SC(F)F)cc1 | -16 | 134* | 9 | 42 | 20
Cc1ccc(/C(O)=C/C(=O)C(=O)NC23CC4CC(CC(C4)C2)C3)cc1 | -18 | 25 | 54* | -8 | 29
COc1ccccc1-n1c(SCC(=O)Nc2ccc(C)cc2)nc(O)cc1=O | 4 | 3 | 63* | -4 | 5
O=C(CCOc1ccccc1)N1CCN(c2ccc(O)cc2)CC1 | 50 | 82* | -5 | -14 | 12
Cc1ccc(C(=O)C[n+]2cccc3ccccc32)cc1 | 59* | -6 | -2 | -40 | 9
COc1cc(C(=O)O)ccc1OCc1ccncc1 | -3 | 0 | -1 | 2 | -1
COc1ccccc1N1CCN(CC(=O)Nc2ccc(CN3CCCCC3)cc2)CC1 | 7 | 8 | 1 | 17 | -13
CCCCN1CCNC[C@H]1Cc1ccc(O)cc1 | -9 | -4 | -4 | 13 | 5
CN(C(=O)CSCC(=O)O)C1CCCCC1 | -1 | -6 | -1 | 1 | -10
SMILES | T cruzi repl | CSC inhib | SKKanGAS inh | aSyn UTR inh | Mdm2 MdmX PPI
Cc1c(Cl)cccc1-c1ccc(CNCc2ccccn2)o1 | -5 | 13 | 83* | 0 | 6
Cc1ccc2cc(CN(c3ccccc3)S(=O)(=O)c3ccccc3)c(=O)[nH]c2c1 | 4 | -6 | -8 | -22 | 2
COc1ccc(OCc2nnc(SCC(=O)Nc3cccc(C(C)=O)c3)o2)cc1 | x | -13 | x | x | 6
COc1ccc(C(=O)NC(=S)NNC(=O)c2ccccc2O)cc1 | 5 | 54 | 102* | 52 | 32
Cc1cc(N2CCN(C)CC2)nc2ccc(NC(=S)NCCC(C)C)cc12 | 57* | 83* | 3 | -86 | 39
Cc1ccc(SCCN2CCN(C)CC2)cc1 | 64* | 10 | -2 | -8 | 10
CCOc1ccccc1NC(=O)Cn1nnc(C(=O)NCc2ccco2)c1N | 5 | -2 | 3 | 85* | 42
CCOC(=O)c1ccc(NC(=O)c2nc[nH]c2C(=O)NCCCCCNC(=O)OC(C)(C)C)cc1 | -20 | 6 | 64* | 11 | 29
Cc1cc(-n2c(C)cc(C(=O)CN3C(=O)C(=O)N(C)C3=O)c2C)no1 | x | -3 | x | x | -12
CCC(C)(C(=O)NC1CCCCC1)N(C(=O)Cc1cccs1)c1ccccc1 (centres undefined) | 1 | -6 | 0 | -7 | 26
Cn1nc(C(=O)N2CCC(C(N)=O)CC2)c2c1-c1ccccc1SC2 | -16 | 3 | -1 | 6 | 7
Cc1ccccc1C(=O)Oc1cccc(Nc2ncnc3ccccc23)c1 | -8 | -10 | 75* | -28 | 26
CCOC(=O)[C@H]1[C@H]2COc3ccc(C)cc3[C@@H]2N2C(=O)c3ccc(C)cc3NC(=O)[C@@]12C | x | 1 | x | x | 15
C=CCc1cc(/C=C2/NC(=O)N(CC)C2=O)cc(OCC)c1OCc1ccc(C(=O)O)cc1 | -5 | 7 | 61* | -19 | 38
Cc1csc(NC(=O)c2c(O)c3c(n(CC(C)C)c2=O)CCCC3)n1 | 15 | 18 | 61* | 18 | 21
Cc1ccc(CN(C)C(=O)c2cc(COc3cccc(C(F)(F)F)c3)on2)o1 | 4 | 20 | -14 | -10 | -2
Cc1ccc(CSc2ccc(-c3ccc4c(c3)OCO4)nn2)cc1 | 2 | 79* | -5 | -2 | -5
Nc1c(C(O)(C(F)(F)F)C(F)(F)F)cc(C(O)(C(F)(F)F)C(F)(F)F)c2ccccc12 | 26 | 124* | 23 | 44 | 20
CCN1C(=O)c2cccc3c(NC(=O)C(C)(C)C)ccc1c23 | -8 | -22 | -2 | -31 | 17
CC(=O)NC(CC(=O)N1CCN(C(C)=O)CC1)c1ccccc1 (centres undefined) | -9 | -9 | -5 | 12 | 19
Cc1ccc(NNC(=O)C(=O)N2CCCCC2)cc1 | 43 | 112* | 6 | 18 | -5
COc1cc(OC)cc(-c2nc3ccccc3c(=O)n2OC(=O)c2ccc(Br)cc2)c1 | 2 | 0 | 9 | -6 | 13
COc1cc(C(=O)NNC(=O)c2ccc3c(c2)OCCO3)cc(OC)c1OC | x | -14 | x | x | 11
COc1ccc2nc(N3C(=O)CNC3=S)sc2c1 | -30 | -11 | 65* | -46 | -18
CC(C)CC(=O)NC(NC(=S)Nc1sc2c(c1C#N)CCCC2)C(Cl)(Cl)Cl (centres undefined) | 8 | 80* | 56* | -12 | 48
Cc1ccc(-c2nc(C(=O)NCCCN3CCOCC3)cc3c2[nH]c2ccccc23)cc1 | 57* | -12 | 10 | -65 | 40
Cc1ccc(SCCN2CCN(Cc3ccccc3)CC2)cc1 | 73* | 43 | 2 | 6 | 25
Cn1c(=O)n(Cc2ccc(Cl)cc2)c2ccccc21 | 1 | x | -2 | 32 | 14
COc1ccc(OCc2cc(C(=O)N[C@H]3CCCCNC3=O)no2)c(Cl)c1 | -4 | -2 | 7 | -56 | 1
